# ANO1 block = TMEM16A chloride channel inhibitors, primary screen, cell-based, HTS; Anoctamin-1 (Mus musculus), Q8BHY3; HEK293 TMEM16A/YFP iodide influx fluorescence, ionomycin; normalized B-score (activity score, 25-100; higher = stronger inhibition) at 10 µM; 310,000 tested, 1.2% active;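 active = ratio plate-corrected score three or more library SD toward inhibition, starting fluorescence score within five deviations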;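 also: score derived from kinetic fluorescence span divided by baseline fluorescence per well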
# m5-HT2A agonist = mouse Htr2a agonists via beta-arrestin recruitment, primary screen, cell-based, luminescence; 360,000 tested, 0.66% active; 5-hydroxytryptamine receptor 2A (Mus musculus), P35363; activation, % at 7.6 µM; CHO-K1 mHTR2A beta-arrestin complementation; percent of 30 µM serotonin response;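 active = activation above a run cutoff, the mean activation of all tested compounds plus 3 SD, cut at about 14% in these data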;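 also: 0% = plate median of compound wells and 100% = 30 µM serotonin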
# MIN6 prolif = inducers of MIN6 beta-cell proliferation, primary screen, ATP luminescence, uHTS | proliferation, % at 10 µM | MIN6 cells proliferation, ATPlite luminescence, 48 h; cells starved in 0.2% serum; 100% = growth in 10% serum | AID 2380, 2010 | 330,000 tested, 0.29% active;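 active = compounds whose signal lies at least 3.5 SD above the mean of all wells on their plate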;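 also: 0% = DMSO-treated cells in low-serum medium and 100% = 10% serum control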
# MC4R antag cAMP = MC4R antagonists of cAMP signaling, primary screen, cell-based, TR-FRET, antagonist arm of biased-ligand search; MC4R-expressing cells, MTII-stimulated cAMP, LANCE TR-FRET; inhibition, % at 6.5 µM; 360,000 tested, 0.48% active;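 active = inhibition above its plate's cutoff, the mean of tested wells on that plate plus 3 SD, cut at about 29% in these data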;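 also: 0% = Melanotan II alone and 100% = Melanotan II plus saturating MCL0020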
# Target sequence (P32245 whole entry, looked up): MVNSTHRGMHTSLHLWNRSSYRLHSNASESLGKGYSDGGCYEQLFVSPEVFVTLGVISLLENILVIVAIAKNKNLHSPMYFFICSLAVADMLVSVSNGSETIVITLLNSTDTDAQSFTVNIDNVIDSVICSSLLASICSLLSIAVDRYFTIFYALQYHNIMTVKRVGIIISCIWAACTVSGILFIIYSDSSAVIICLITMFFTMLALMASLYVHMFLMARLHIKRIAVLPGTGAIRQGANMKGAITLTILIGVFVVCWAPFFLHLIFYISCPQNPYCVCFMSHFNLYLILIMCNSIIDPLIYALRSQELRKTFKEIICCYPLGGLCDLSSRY
#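 Material: human MC4R-expressing U2OS cells. Probe or stimulus: Melanotan II challenge. Dosing: 6.5 µM single dose. Times: 30-min compound, 1-h challenge, 1-h detection, room temperature. Technique: TR-FRET with Eu-cAMP and labeled anti-cAMP, 671 nm. Replication: singlicate.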
# TMEM16A act = TMEM16A chloride channel activators or potentiators, primary screen, cell-based, HTS; B-score at 10 µM; AID 623877, 2012; Anoctamin-1 (Mus musculus), Q8BHY3; HEK293 TMEM16A/YFP-H148Q/I152L, iodide quench fluorescence; hits give low values; 340,000 tested, 0.3% active;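 active = fluorescence-ratio B-score plate-corrected deviation score at least 3 library SD below zero, with starting fluorescence score within 5 deviations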;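 also: channel opened by trigger with iodide after compound preincubation; score built on the fluorescence ratio of max minus min over baseline; more negative score means more quench and so TMEM16A activation or potentiation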
# MC4R ag barr = MC4R agonists recruiting beta-arrestin, primary screen, cell-based, luminescence, agonist arm of biased-ligand search; U2OS MC4R beta-arrestin complementation; percent of melanotan II response, DMSO zero; activation, % at 8.9 µM; 360,000 tested, 0.98% active;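 active = activation above a per-plate cutoff, the mean activation of sample wells on that plate plus 3 SD, cut at about 8% in these data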
# TMEM16A reconf = TMEM16A chloride channel inhibitors, confirmation, cell-based, re-confirmation; shares compounds with ANO1 block; HEK293 TMEM16A/YFP-H148Q, iodide quench fluorescence; ionomycin added to raise cell calcium; inhibition, % at 10 µM; 2,300 tested, 39% active; AID 652189, 2013;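 active = mean duplicate percent inhibition, scaled so buffer wells are 0 and the reference blocker 100, over three buffer SD above buffer mean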
# HEK293 Ca mobil = calcium mobilization in TMEM16A/YFP HEK293 cells, confirmation, counter-screen for TMEM16A inhibitor project; shares compounds with ANO1 block; Fluo4 calcium mobilization; calcium response (% of ionomycin), % at 10 µM; 2,300 tested, 2% active; AID 652231, 2013;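 active = duplicate-averaged calcium signal over 20% of the ionomycin maximum, relative to buffer baseline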;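 also: each well's signal is peak minus trough fluorescence divided by its pre-addition baseline; 0% = buffer wells and 100% = ionomycin wells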
# YFP-HEK293 quench = iodide YFP quench changes in parental YFP-HEK293, counter-screen for TMEM16A inhibitor project, cell-based; shares compounds with ANO1 block; ionomycin; YFP ratio F(max-min)/F0 at 10 µM; 2,300 tested, under 10 active;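 active = yellow fluorescent protein signal ratio exceeding the buffer control mean by over 5 SD of those controls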;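 also: ratio is mean of duplicate wells from kinetic YFP trace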
# ClC-1 rat inh = ClC-1 chloride channel inhibition, selectivity assay for TMEM16A inhibitor project, cell-based, voltage-dependent ClC-1; CHO ClC-1-YFP, iodide influx fluorescence quench; iodide control reads 0, buffer control 100; 2,300 tested, under 10 active; ratio percent, % at 10 µM; shares compounds with ANO1 block; AID 652236, 2013;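 active = duplicate-mean ratio percent above the mean of iodide-only control wells, which defines zero, plus 5 of their SD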;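 also: higher percent means stronger block of ClC-1 iodide influx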
# * hit, by the source's call; i = inactive; · = no result shown; ! = repeats disagree. Compounds with a hit are over-represented: about 3.4% of the library has one in this group of screens.
SMILES,ANO1 block,m5-HT2A agonist,MIN6 prolif,MC4R antag cAMP,TMEM16A act,MC4R ag barr,TMEM16A reconf,HEK293 Ca mobil,YFP-HEK293 quench,ClC-1 rat inh
COc1cccc2c1C1COC3C4CC(C(=O)O)C(C(C2)N13)N4C (centres undefined),·,0.3,·,8.5,i,-0.6,·,·,·,·
CN1C(=O)c2ccccc2NC(=O)[C@]12O[C@@H]2c1cccc(O)c1,i,-1.2,-4.0,7.9,i,-2.6,i,i,-0.55,-8.5
CCOC(=O)Nc1nnc(/C=C/c2ccc(OC)cc2)s1,i,1.8,0.0,-1.1,i,-1.6,·,·,·,·
O=C1CC(=O)N(CCNc2ncc(C(F)(F)F)cc2Cl)C(=O)N1,i,9.4,-0.7,-6.0,i,0.8,·,·,·,·
CCn1cc(CN2CCC(n3nccc3NC(=O)c3ccc4c(c3)OCO4)CC2)c(C)n1,i,-5.4,4.2,4.9,i,-2.2,·,·,·,·
COc1ccc(C2/C(=C(/O)c3ccccc3)C(=O)C(=O)N2c2ccccn2)cc1OC (centres undefined),i,3.6,-0.1,-6.3,i,-1.8,·,·,·,·
CN=C1S/C(=C\c2ccc(O)c(Br)c2)C(=O)N1C,25*,2.6,-4.8,-8.7,i,1.6,i,i,-1.01,-9.5
CCC1c2ccc(C)n2CCN1C(=O)Nc1cc(Cl)ccc1OC (centres undefined),i,0.0,-5.1,7.1,i,-0.2,16.0%*,i,-0.98,-9.5
Cc1ccc2nc(C)c(CN3CCN(c4ccc([N+](=O)[O-])cc4Cl)CC3)n2c1,25*,-9.4,0.0,-14.5,i,-0.4,18.5%*,i,-0.902,-13.5
Cc1nc2cc(-c3ccsc3-n3c(C)ccc3C)[nH]n2c(=O)c1Cl,100*,1.8,-0.9,-2.8,i,-1.8,20.5%*,i,-0.905,-14.0
CCCCCCCCN1[C@@H](CC(=O)O)c2cc(C(F)(F)F)ccc2S1(=O)=O,i,-3.1,-7.9,0.6,i,1.3,·,·,·,·
COC(=O)c1sc(SC)c(-c2ccon2)c1C,i,9.3,-0.1,-8.8,i,-2.3,·,·,·,·
Cc1sc2ncnc(N3CCN(S(=O)(=O)c4ccc(F)cc4)CC3)c2c1C,100*,-3.3,-3.4,9.7,i,-1.1,i,i,-0.985,-10.5
O=C(NNC(=O)c1cc(Br)c(Br)s1)c1ccncc1,·,-10.2,0.1,5.2,i,-1.1,·,·,·,·
Cc1ccc(NS(=O)(=O)c2cccc(C(=O)Nc3cc(C)on3)c2)cc1,25*,-0.5,-1.1,12.1,-5.28*,-2.0,i,i,-1.07,-12.5
CCOC(=O)CSc1nnc(NC(=O)c2cc([N+](=O)[O-])cc([N+](=O)[O-])c2)s1,25*,-0.9,-4.6,3.6,i,-1.8,i,i,-0.888,-11.0
Cc1ccc(C(=O)O/N=C2\CC3CCC2(C)C3(C)C)cc1 (centres undefined),25*,13.5,-2.1,-0.4,i,5.6,i,i,-1.12,-3.5
CN(C)c1ccc(NS(=O)(=O)c2ccc(Cl)cc2)cc1,i,-3.7,1.4,13.3,i,0.1,·,·,·,·
Cc1cccc(OCc2nnc(SCC(=O)N3CCN(c4ccccc4)CC3)o2)c1C,100*,-5.5,-4.8,0.4,i,0.2,i,i,-0.971,-9.5
COc1cc(OC)c(C(=O)Nc2ncn[nH]2)cc1OC,100*,2.8,1.2,15.4,i,1.2,i,i,-1.26,-3.0
CCN(CC)S(=O)(=O)c1cccc(-c2nnc(SCCCC(=O)c3ccccc3)o2)c1,i,2.0,-0.7,14.7,i,-1.4,·,·,·,·
CSc1ccc(CN(C)C(=O)COc2ccc(C(=O)c3ccccc3)cc2)cc1,100*,-6.1,-2.3,-3.1,i,-0.9,i,i,-1.33,-7.0
COc1ccc2[nH]cc(/C=N/NS(=O)(=O)c3ccc(C)cc3)c2c1,25*,-3.3,-4.4,17.7,i,-2.3,28.5%*,i,-0.937,-15.5
CCCCOC(=O)n1c(=O)oc2ccc(S(=O)(=O)N3CCCCC3)cc21,25*,-0.8,2.7,12.7,i,0.3,20.0%*,i,-1.04,-8.5
COc1cc(C(=O)N2CCN(c3ncnc4sc(C)c(C)c34)CC2)cc(OC)c1OC,25*,5.5,-2.5,5.5,i,-1.5,i,i,-1.01,-15.0
CN1/C(=C\C(=O)COC(=O)c2ccc(O)c(O)c2)C(C)(C)c2ccccc21,100*,·,-5.5,·,·,·,70.0%*,i,-0.723,-19.0
COc1ccc(-c2coc3c(C(=O)NCc4ccc(OC)c(OC)c4)cccc23)c(C)c1,·,-5.3,·,5.7,·,0.9,·,·,·,·
Cc1ccc(CNC(=O)c2ccc(N3CCC4(CC3)CC(c3ccccc3)=NO4)c(NC(=O)c3ccco3)c2)cc1,i,-2.7,-5.5,-3.5,i,-1.4,·,·,·,·
CCCN(CCC)c1nc(NC2CCN(C(=O)OCC)CC2)nc(OC)n1,25*,-2.2,-3.6,-16.6,i,2.2,i,i,-1.06,-9.0
COCCSc1nnc(NC(=O)c2ccc([N+](=O)[O-])cc2)s1,i,2.2,-0.7,12.2,i,-2.9,·,·,·,·
